The source of these data is ChEMBL document CHEMBL4033620, “Design, synthesis and biological evaluation of quinoline derivatives as HDAC class I inhibitors” (Eur J Med Chem, 2017).

SMILES strings stand for the structures.

In test [1] the test system is K562. Briefly: Induction of apoptosis in human K562 cells assessed as early apoptotic cells at 2 uM after 24 hrs by Annexin V-FITC/propidium iodide staining-based flow cytometry (reference value: 4.78%). It is filed as functional. In general terms: A flow cytometer gives signals particle by particle.
Test [2] concerns PC-3. Briefly: Potency index, ratio of vorinostat IC50 to compound IC50 for human PC3 cells. Type of test: functional. Put shortly: (§1)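 Cells were grown in RPMI1640 with 10% FBS at 37°C and 5% CO2, seeded at 4000–5000 cells/well for 8 h, then exposed to a compound concentration series for 48 h. MTT (0.5%) was added for 4 h and formazan dissolved in DMSO. A570 was read and IC50 derived from inhibition ratios.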

The nature of test [3]: Inhibition of Class 2a histone deacetylase in human K562 cells using Boc-Lys-(epsilon-trifluoromethylacetyl)-AMC as substrate preincubated with compound for 3 hrs followed by substrate addition measured after 3 hrs by fluorometric analysis. Type of test: cell-based.
A further test concerns MOLT-4. Briefly: Antiproliferative activity against human MOLT4 cells after 48 hrs by MTT assay. It is filed as functional, cell-based. Conditions: MOLT-4, 48 h.
In test [4] the test system is PC-3. Briefly: Antiproliferative activity against human PC3 cells after 48 hrs by MTT assay. Type of test: functional, cell-based. To be noted: PC-3, 48 h. Summed up:
(§2)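 Cells grown in RPMI1640 with 10% FBS at 37°C, 5% CO2. Seeded at 4000–5000 cells/well for 8 h, then exposed to a range of compound concentrations for 48 h. 0.5% MTT solution added for 4 h, formazan dissolved in DMSO, absorbance read at 570 nm. IC50 derived from inhibition ratios, given as mean ± standard deviation of two or three separate determinations.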
(In general: Formazan colour is commonly taken as a measure of viable cells.)

The next test deals with T1, Histone deacetylase 8 (Homo sapiens, UniProt Q9BY41).
T1 sequence (Q9BY41 whole entry): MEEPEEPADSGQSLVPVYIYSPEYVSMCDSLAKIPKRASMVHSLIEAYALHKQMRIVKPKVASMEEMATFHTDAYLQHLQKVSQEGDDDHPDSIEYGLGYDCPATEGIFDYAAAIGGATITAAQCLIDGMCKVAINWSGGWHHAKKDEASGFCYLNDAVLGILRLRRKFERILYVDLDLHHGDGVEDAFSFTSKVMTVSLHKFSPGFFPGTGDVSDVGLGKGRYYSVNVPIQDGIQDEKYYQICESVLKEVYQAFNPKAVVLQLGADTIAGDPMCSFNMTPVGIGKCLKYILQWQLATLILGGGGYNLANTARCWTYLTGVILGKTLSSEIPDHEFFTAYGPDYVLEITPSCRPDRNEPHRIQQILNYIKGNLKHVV
Briefly: Inhibition of HDAC8 (unknown origin) using substrate after 30 mins by fluorometric analysis.

Test [5] deals with T2, Protein deacetylase HDAC6 (Homo sapiens, UniProt Q9UBN7).
T2 sequence (Q9UBN7 whole entry): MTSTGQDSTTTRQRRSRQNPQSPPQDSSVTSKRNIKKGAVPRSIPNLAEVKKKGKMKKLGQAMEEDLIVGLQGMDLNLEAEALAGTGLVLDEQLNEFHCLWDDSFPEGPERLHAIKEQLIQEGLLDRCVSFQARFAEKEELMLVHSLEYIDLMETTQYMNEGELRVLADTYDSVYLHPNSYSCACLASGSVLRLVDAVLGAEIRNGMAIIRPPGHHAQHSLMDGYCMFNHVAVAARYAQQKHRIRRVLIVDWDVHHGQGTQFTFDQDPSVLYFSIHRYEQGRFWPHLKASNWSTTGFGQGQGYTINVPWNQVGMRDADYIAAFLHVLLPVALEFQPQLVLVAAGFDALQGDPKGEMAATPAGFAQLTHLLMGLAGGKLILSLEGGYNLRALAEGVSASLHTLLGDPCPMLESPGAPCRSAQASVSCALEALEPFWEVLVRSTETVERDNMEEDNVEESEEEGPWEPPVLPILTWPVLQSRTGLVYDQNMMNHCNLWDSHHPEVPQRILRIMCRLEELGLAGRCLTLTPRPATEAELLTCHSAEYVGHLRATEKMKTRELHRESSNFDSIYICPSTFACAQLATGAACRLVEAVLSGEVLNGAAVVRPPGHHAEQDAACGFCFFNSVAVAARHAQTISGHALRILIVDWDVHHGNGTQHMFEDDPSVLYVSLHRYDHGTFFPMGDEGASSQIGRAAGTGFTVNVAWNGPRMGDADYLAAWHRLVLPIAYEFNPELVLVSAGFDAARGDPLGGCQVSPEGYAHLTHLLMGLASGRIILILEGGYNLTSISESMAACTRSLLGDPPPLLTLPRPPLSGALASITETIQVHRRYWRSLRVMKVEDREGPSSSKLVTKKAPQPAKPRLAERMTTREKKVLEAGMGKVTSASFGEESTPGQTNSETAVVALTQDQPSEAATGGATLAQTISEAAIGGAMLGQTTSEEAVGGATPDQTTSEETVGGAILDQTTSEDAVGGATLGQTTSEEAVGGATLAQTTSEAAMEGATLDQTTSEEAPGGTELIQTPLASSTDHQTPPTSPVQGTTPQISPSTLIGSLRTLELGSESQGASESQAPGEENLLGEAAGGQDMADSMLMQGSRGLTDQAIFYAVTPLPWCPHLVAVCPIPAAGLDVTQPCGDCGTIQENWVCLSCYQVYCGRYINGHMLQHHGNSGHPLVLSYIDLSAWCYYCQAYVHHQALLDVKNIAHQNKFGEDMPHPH
Briefly: Inhibition of HDAC6 (unknown origin) using substrate after 30 mins by fluorometric analysis.

The next test deals with Histone deacetylase 1 (Homo sapiens, UniProt Q13547). Briefly: Inhibition of HDAC1 (unknown origin) using substrate after 30 mins by fluorometric analysis.
Test [6] addresses Histone deacetylase (HDAC1 and HDAC2) (Homo sapiens, UniProt Q13547+Q92769). Briefly: Inhibition of HDAC1/2 in human HeLa cell nuclear extract using COLOR DE LYS as substrate pretreated for 5 mins followed by substrate addition measured after 30 mins by UV-absorption method. It is filed as cell-based.
For test [7], the system named is K562. Briefly: Induction of apoptosis in human K562 cells assessed as late apoptotic cells at 1 uM after 24 hrs by Annexin V-FITC/propidium iodide staining-based flow cytometry (reference value: 2.83%). It is filed as functional.
Test [8] relates to K562. Briefly: Induction of apoptosis in human K562 cells after 24 hrs by Annexin V-FITC/propidium iodide staining-based flow cytometric method. Type of test: functional, cell-based.
For another test, the system named is HeLa. Briefly: Antiproliferative activity against human HeLa cells after 48 hrs by MTT assay. It is filed as functional, cell-based. Summed up:
as §2

A short description of test [9]: Inhibition of Class 1 histone deacetylase in human K562 cells using Boc-Lys (acetyl)-AMC as substrate preincubated with compound for 3 hrs followed by substrate addition measured after 3 hrs by fluorometric analysis. Type of test: cell-based.
The subject of test [10] is K562. Briefly: Induction of apoptosis in human K562 cells assessed as viable cells at 1 uM after 24 hrs by Annexin V-FITC/propidium iodide staining-based flow cytometry (reference value: 92.4%). To be noted: Homo sapiens, K562, 24 h; read-out: Activity. It is filed as functional.
In test [11] the test system is K562. Briefly: Induction of apoptosis in human K562 cells assessed as late apoptotic cells at 2 uM after 24 hrs by Annexin V-FITC/propidium iodide staining-based flow cytometry (reference value: 2.83%). Type of test: functional.
Test [12] relates to K562. Briefly: Induction of apoptosis in human K562 cells assessed as necrotic cells at 1 uM after 24 hrs by Annexin V-FITC/propidium iodide staining-based flow cytometry (reference value: 0.035%). Type of test: functional.
Test [13] relates to K562. Briefly: Antiproliferative activity against human K562 cells after 48 hrs by MTT assay. Type of test: functional, cell-based. To be noted: K562, 48 h.
A further test relates to HEL. Briefly: Antiproliferative activity against human HEL cells after 48 hrs by MTT assay. Type of test: functional, cell-based.
In test [14] the test system is K562. Briefly: Induction of apoptosis in human K562 cells assessed as viable cells at 2 uM after 24 hrs by Annexin V-FITC/propidium iodide staining-based flow cytometry (reference value: 92.4%). Type of test: functional. Conditions: Homo sapiens, K562, 24 h; read-out: Activity.
In test [15] the test system is K562. Briefly: Induction of apoptosis in human K562 cells assessed as necrotic cells at 2 uM after 24 hrs by Annexin V-FITC/propidium iodide staining-based flow cytometry (reference value: 0.035%). Type of test: functional.
Test [16] concerns K562. Briefly: Potency index, ratio of vorinostat IC50 to compound IC50 for human K562 cells. Type of test: functional. Summed up:
as §1

Test [17] concerns K562. Briefly: Induction of apoptosis in human K562 cells assessed as early apoptotic cells at 1 uM after 24 hrs by Annexin V-FITC/propidium iodide staining-based flow cytometry (reference value: 4.78%). Type of test: functional.

Chain of Histone deacetylase 1 (Q13547 whole entry): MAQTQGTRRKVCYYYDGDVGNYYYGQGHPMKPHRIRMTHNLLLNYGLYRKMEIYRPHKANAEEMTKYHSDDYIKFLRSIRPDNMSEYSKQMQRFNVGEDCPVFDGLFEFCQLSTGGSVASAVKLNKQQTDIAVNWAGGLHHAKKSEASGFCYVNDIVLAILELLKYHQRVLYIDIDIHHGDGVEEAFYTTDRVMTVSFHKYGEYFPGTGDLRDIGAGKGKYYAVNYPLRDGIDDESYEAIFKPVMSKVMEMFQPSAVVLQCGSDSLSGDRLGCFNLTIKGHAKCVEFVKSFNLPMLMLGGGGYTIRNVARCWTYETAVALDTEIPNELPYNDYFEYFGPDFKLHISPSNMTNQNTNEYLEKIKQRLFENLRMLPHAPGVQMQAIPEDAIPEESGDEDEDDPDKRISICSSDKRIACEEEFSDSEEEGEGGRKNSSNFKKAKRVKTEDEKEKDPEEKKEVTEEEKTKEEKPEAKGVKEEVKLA

Usually IC50 stands for the concentration needed to halve the response being measured. Regarding `O=C(/C=C/c1ccc(CNCc2ccc3cccc(Cl)c3n2)cc1)NO`, the Activity was 56.2% in the test on K562 [1]; 3.75% in the test with K562 [7]; “Dose-dependent effect” in the test on K562 [8]; 2.96% with K562 [11]; 0.145% with K562 [12]; 0.174% in the test on K562 [15]. In addition, in the test with K562 [17], the Activity is 38.2%. The “Ratio IC50” value in the test on PC-3 [2] and with K562 [16] was 3 - 5 in each case. Moreover, the IC50 in test [3] was 4210 nM; with MOLT-4, 160 nM; in the test with PC-3 [4] it was 2920 nM; on Histone deacetylase 8, 911 nM; in [5] it was 36.5 nM; at Histone deacetylase 1 it was 95 nM. In addition, the IC50 in test [6] came out at 275 nM; with HeLa, 1820 nM; in test [9], 64 nM; with K562 [13], 360 nM; in the test with HEL, 110 nM. The viability at 1 µM in the test on K562 [10] is 57.9%. In addition, the viability at 2 µM in the test with K562 [14] is 40.7%.
Take `O=C(/C=C/c1ccc(CNCc2ccc3ccccc3n2)cc1)NO`: the Activity with K562 [1] was 58.2%; in the test on K562 [7] it was 1.95%; with K562 [8], “Dose-dependent effect”; in the test with K562 [11], 2.16%; with K562 [12], 0.121%; in the test on K562 [15], 0.072%. The Activity in the test with K562 [17] is 34.5%. Also, the “Ratio IC50” value in the test with PC-3 [2] and in the test with K562 [16] was 3 - 5 each time. In addition, the IC50 in test [3] was determined as 5210 nM; with MOLT-4, 240 nM; in the test with PC-3 [4], 3080 nM; on Histone deacetylase 8, 442 nM; in [5], 49.5 nM; against Histone deacetylase 1, 72.5 nM. Besides, the IC50 was 138 nM in test [6]; 2200 nM with HeLa; 108 nM in test [9]; 510 nM with K562 [13]; 150 nM with HEL. Moreover, in the test on K562 [10], the viability at 1 µM was 63.4%. The viability at 2 µM in the test on K562 [14] amounted to 39.6%.
